Test results as given in ChEMBL document CHEMBL1139386, “Discovery of novel CB2 receptor ligands by a pharmacophore-based virtual screening workflow” (J Med Chem, 2009).

Tests used:
Homo sapiens = species on record: Homo sapiens; experiment: Selectivity ratio of Ki for human CB1 receptor to Ki for human CB2 receptor
How it was run: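 Ki ratio from radioligand displacement on membranes overexpressing human CB1 (7.16 µg, 0.39 nM radioligand) or CB2 (3.8 µg, 0.11 nM radioligand). Incubation 90 min at 30 °C in Tris/EGTA/MgCl2/BSA buffer, pH 7.4, then GF/C filtration and scintillation counting; nonspecific binding with 10 µM reference ligand. IC50 from Hill plots; three independent experiments in triplicate.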

Cannabinoid receptor 1 [1] = biological target: T1, Cannabinoid receptor 1 (Homo sapiens, UniProt P21554); experiment: Binding affinity to CB1 receptor
T1 sequence (P21554 whole entry): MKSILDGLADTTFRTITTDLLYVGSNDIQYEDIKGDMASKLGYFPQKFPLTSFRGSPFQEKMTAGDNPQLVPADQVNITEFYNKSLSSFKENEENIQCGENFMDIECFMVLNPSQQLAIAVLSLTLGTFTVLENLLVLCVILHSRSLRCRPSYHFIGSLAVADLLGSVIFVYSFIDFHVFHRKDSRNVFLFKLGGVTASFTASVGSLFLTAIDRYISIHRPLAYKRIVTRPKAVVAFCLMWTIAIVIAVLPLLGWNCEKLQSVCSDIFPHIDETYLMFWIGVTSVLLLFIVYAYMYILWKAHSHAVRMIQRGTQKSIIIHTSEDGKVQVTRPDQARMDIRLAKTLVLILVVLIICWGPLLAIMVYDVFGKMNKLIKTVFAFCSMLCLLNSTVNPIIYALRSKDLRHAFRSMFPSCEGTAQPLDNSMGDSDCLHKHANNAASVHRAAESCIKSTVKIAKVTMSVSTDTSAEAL

Cannabinoid receptor 2 [2] = biological target: T2, Cannabinoid receptor 2 (Homo sapiens, UniProt P34972); experiment: Binding affinity to CB2 receptor
T2 sequence (P34972 whole entry): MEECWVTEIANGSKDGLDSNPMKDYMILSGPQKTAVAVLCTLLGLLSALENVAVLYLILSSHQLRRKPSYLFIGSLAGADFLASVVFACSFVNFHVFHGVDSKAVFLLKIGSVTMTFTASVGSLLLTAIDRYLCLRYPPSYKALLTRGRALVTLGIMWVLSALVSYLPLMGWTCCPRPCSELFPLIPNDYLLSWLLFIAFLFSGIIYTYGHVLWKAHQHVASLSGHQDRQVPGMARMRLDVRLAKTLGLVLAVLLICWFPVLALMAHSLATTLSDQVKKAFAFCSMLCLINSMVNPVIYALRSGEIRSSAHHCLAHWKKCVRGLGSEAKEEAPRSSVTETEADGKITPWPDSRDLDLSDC

[3] = Selectivity ratio of Ki for CB1 receptor to Ki for CB2 receptor
Cannabinoid receptor 1 [4] = biological target: T1, Cannabinoid receptor 1; experiment: Displacement of [3H]CP-55940 from human recombinant CB1 receptor
Cannabinoid receptor 2 [5] = biological target: T2, Cannabinoid receptor 2; experiment: Displacement of [3H]CP-55940 from human recombinant CB2 receptor
How it was run: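 Membranes from cells recombinantly overexpressing CB2 (Bmax 4.7 pmol/mg protein), 3.8 µg, in binding buffer (50 mM Tris-HCl, 2.5 mM EGTA, 5 mM MgCl2, 0.5 mg/mL fatty-acid-free BSA, pH 7.4) with 0.11 nM radioligand. Compounds were tested at varying concentrations, with nonspecific binding defined by 10 µM reference ligand. Incubation was 90 min at 30 °C, followed by PEI-soaked GF/C filtration and scintillation counting. Data were normalized and Hill-linearized to give IC50 and Ki (three experiments, triplicate).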

Cannabinoid receptor 2 [6] = biological target: T2, Cannabinoid receptor 2; experiment: Agonist activity at human CB2 receptor expressed in CHO-K1 cells assessed as forskolin-stimulated cAMP release; format: functional, cell-based; conditions: filed as partial agonist
How it was run: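 CHO-K1 cells expressing hCB2, plated at 3×10^5 cells/mL overnight, were preincubated 10 min in supplement-free RPMI 1640 with 500 µM IBMX. Test compounds were added at several concentrations for 30 min at 37 °C, then 20 µM forskolin for a further 30 min at 37 °C. Intracellular cAMP was read by EFC chemiluminescence, with a high-affinity CB ligand as positive control.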

Row | SMILES | Ratio Ki (Homo sapiens) | Ki (Cannabinoid receptor 1 [4]) [nM] | Ki (Cannabinoid receptor 2 [5]) [nM] | other results
1 | CC1CCN(C(=O)c2ccc3c(c2)c2c(n3S(C)(=O)=O)CN(C3CCCC3)C2)CC1 | 35 |  |  | 
2 | CCCCCn1cc(C(=O)c2cc3ccccc3cc2OC)c2ccccc21 |  |  |  | Ki (Cannabinoid receptor 1 [1]): 381 nM; Ki (Cannabinoid receptor 2 [2]): 7.2 nM; Ratio Ki [3]: 53
3 | CCCCCC(C)(C)c1cc(OC)c2c(c1)OC(C)(C)[C@@H]1CCC(C)=C[C@@H]21 | 174 |  |  | 
4 | O=C(NCC1CCOCC1)c1cnc(Nc2ccc(Cl)cc2Cl)nc1C(F)(F)F [GW842166X] | > 600 |  |  | EC50 (Cannabinoid receptor 1 [4]): > 30000 nM
5 | CCCn1c(C)c(C(=O)c2cccc3cc(OC)ccc23)c2ccccc21 | > 333 | > 10000 |  | 
6 | CC(=O)n1c2c(c3cc(C(=O)N4CCC(C)CC4)ccc31)CN(C1CCCC1)C2 | 26 |  |  | 
7 | CCCCCCC(C)(C)c1cc(O)c2c(c1)oc(=O)c1ccc(O)cc12 | 488 | 400 | 0.82 | 
8 | COc1ccc(OC)c(N(CC(=O)NCc2ccncc2)S(=O)(=O)c2ccc(C)cc2)c1 | > 37 | > 50 | 1.35 | 
9 | CN1CCCC[C@@H]1Cn1cc(C(=O)c2cc([N+](=O)[O-])ccc2I)c2ccccc21 |  |  |  | Ki (Cannabinoid receptor 1 [1]): 5000 nM; Ki (Cannabinoid receptor 2 [2]): 15.1 nM; Ratio Ki [3]: 331
10 | CCCCCn1c(C)c(C(=O)c2c(OC)ccc3ccccc23)c2ccccc21 | 34 | 1380 |  | 
11 | CCCCCCC(C)(C)c1cc(OC)c([C@@]2(O)CCC[C@@H](C)C2)c(OC)c1 | 220 | 5060 | 23 | 
12 | Cc1cccc(-c2nnc(SCC(=O)NC3CCCCC3)n2Cc2ccccc2)c1 | > 2 | > 50 | < 25 | 
13 | COc1ccc2c(c1)c(CN1CCOCC1)c(C)n2C(=O)c1cccc(Cl)c1Cl | 153 |  |  | 
14 | CCCCSc1nc2c(c(=O)n1CCc1ccccc1)C1(CCCC1)Cc1ccccc1-2 | > 2 | > 50 | < 25 | 
15 | CCc1ccccc1NC(=O)CSc1nnc(-c2ccccc2OC)n1-c1ccccc1 | > 23 | > 50 | 2.1 | 
16 | COc1ccc2c(c1)c(CCN1CCOCC1)c(C)n2C(=O)c1cccc(Cl)c1Cl |  |  |  | Ratio Ki [3]: 160
17 | CCCCCCC(C)(C)c1cc(OC)c([C@H]2C=C(CO)[C@@H]3C[C@H]2C3(C)C)c(OC)c1 |  |  |  | Ki (Cannabinoid receptor 1 [1]): 10000 nM
18 | COc1ccc2c(c1)c(CC(=O)N1CCOCC1)c(C)n2C(=O)c1cccc(Cl)c1Cl | 146 |  |  | 
19 | CCCCCCc1cc(O)c2c(c1)OC(C)(C)C1=C2CCN(C)C1 | > 27 | > 50 | 1.78 | Activity (Cannabinoid receptor 2 [6]): Partial agonist
20 | CCCn1cc(C(=O)c2ccc(C)c3ccccc23)c2ccccc21 | 173 | 1050 |  | 
21 | CCOc1ccc(N(CC(=O)N[C@@H](C)CC)S(=O)(=O)c2ccc(Br)cc2)cc1 | > 2 | > 50 | < 25 | 
22 | CCS(=O)(=O)n1c2c(c3cc(C(=O)N4CCC(OC)CC4)ccc31)CN(C1CCCC1)C2 | 77 |  |  | 
23 | CCCC(C)(C)c1ccc2c(c1)OC(C)(C)[C@@H]1CC=C(C)C[C@@H]21 | 35 | 0.797 | 0.023 | Ki (Cannabinoid receptor 1 [1]): 677 nM; Ki (Cannabinoid receptor 2 [2]): 3.4 nM; Ratio Ki [3]: 199
24 | CCCCCN(CCCCC)C(=O)c1ccccc1C(=O)Nc1ccc(Br)cc1 | > 2 | > 50 | < 25 | 
25 | CCCCCCC(C)(C)c1cc(OC)c(C2(O)CCOCC2)c(OC)c1 | > 29 | > 10000 | 342 | 
26 | CCCN1Cc2c(n(S(=O)(=O)CC)c3ccc(C(=O)N4CCC(C)CC4)cc23)C1 | 54 |  |  | 
